Most compounds without a hit are left out; they make up all but 4.8% or so of the library.
PAFAH1B3 FP inh = inhibitors of human PAFAH1B3 | inhibition, % at 3.39 µM | 340,000 tested, 0.28% active | recombinant PAFAH1B3, FP-rhodamine probe, fluorescence polarization | AID 492972;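 active = inhibition above the screen-wide average of all tested compounds plus 3 SD, cut at about 25% in these data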
Target sequence (Q15102 whole entry, looked up): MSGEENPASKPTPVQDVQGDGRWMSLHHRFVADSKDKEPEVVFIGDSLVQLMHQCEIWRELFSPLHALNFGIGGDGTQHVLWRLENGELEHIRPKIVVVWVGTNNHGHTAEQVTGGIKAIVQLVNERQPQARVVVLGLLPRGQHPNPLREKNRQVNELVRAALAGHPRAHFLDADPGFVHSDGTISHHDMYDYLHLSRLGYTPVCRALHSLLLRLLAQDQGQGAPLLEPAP
PAFAH1B2 inh = inhibitors of human PAFAH1B2; P68402; recombinant PAFAH1B2, FP-rhodamine activity probe, fluorescence polarization; inhibition, % at 3.39 µM; 340,000 tested, 1.2% active; AID 492953;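 active = inhibition above the mean of all tested compounds plus 3 SD, cut at about 24% in these data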
NR3A LBD binder = modulators (binders) of human NR3A ligand-binding domain; NR3A LBD differential scanning fluorimetry, Tm shift; 0% = protein alone, 100% = glycine-bound protein; Tm shift relative to glycine control, % at 25 µM; 340,000 tested, 2.5% active;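 active = melting temperature shift of at least 10% of the positive control shift, at one fixed dose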
PAFAH2 FP inh = inhibitors of human PAFAH2; Q99487; recombinant PAFAH2, FP-rhodamine activity probe, fluorescence polarization; inhibition, % at 3.39 µM; 340,000 tested, 0.99% active;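 active = inhibition above the mean over all tested compounds plus 3 SD, cut at about 30% in these data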;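 also: inhibitors block probe labeling of enzyme so polarization drops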
pPAFAH FP inh = pPAFAH (human) enzyme inhibition; inhibition, % at 3.39 µM; recombinant pPAFAH, FP-rhodamine probe fluorescence polarization; 330,000 tested, 1.5% active;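 active = inhibition above the mean inhibition across the screen plus 3 SD, cut at about 25% in these data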;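 also: inhibitors block binding of the rhodamine activity-based probe so polarization drops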
UCH37 DUB inh = human UCH37 deubiquitinating enzyme inhibition. AID 588478. 330,000 tested, 0.33% active. purified proteasome/UCH37, Ub-AMC cleavage fluorescence. inhibition, % (test concentration not listed);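 active = mean inhibition over replicate wells above about 20%, limit read from the data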
Target sequence (Q9Y5K5 whole entry, looked up): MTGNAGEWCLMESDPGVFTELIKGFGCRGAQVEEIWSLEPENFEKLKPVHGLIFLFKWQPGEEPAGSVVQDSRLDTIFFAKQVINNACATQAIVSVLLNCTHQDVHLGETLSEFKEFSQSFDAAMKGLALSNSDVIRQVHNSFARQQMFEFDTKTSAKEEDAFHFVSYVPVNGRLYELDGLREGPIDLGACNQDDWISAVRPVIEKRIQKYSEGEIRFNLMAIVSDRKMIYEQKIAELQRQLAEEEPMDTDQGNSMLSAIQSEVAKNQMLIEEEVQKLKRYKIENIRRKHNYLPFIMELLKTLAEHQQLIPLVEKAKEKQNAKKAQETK
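Assay system: Proteasome-bound UCH37. Buffer or medium: pH 7.4 Tris-HCl (50 mM) with ovalbumin, ATP-MgCl2, DTT. Incubation: 30 min preincubation with enzyme, 25 min cleavage at room temperature. Measured by: fluorescence, ex 355 nm, em 460 nm. Read-out basis: percent inhibition. Control set: wells without proteasome as full block, compound-free enzyme plus substrate as uninhibited.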
Each line names hits and unclear results; the compound was inactive in the other large screens.

CC(=NNC(=O)c1ccc(Br)cc1)c1cccnc1	none (no result: PAFAH1B3 FP inh, PAFAH1B2 inh, NR3A LBD binder, PAFAH2 FP inh, pPAFAH FP inh)
CC(C)(C)C(=O)ON=C(N)c1ccc(-c2csnn2)cc1	none (no result: PAFAH1B3 FP inh, PAFAH1B2 inh, NR3A LBD binder, PAFAH2 FP inh, pPAFAH FP inh)
COc1ccc(C=NNc2nc3ccccc3s2)cc1	NR3A LBD binder 33 (no result: pPAFAH FP inh)
O=C(C[n+]1ccc(C=NO)cc1)NCc1ccccc1	none (no result: PAFAH1B3 FP inh, PAFAH1B2 inh, NR3A LBD binder, PAFAH2 FP inh, pPAFAH FP inh)
CSc1nc2ccc3nc(NC(=O)c4ccc(Cl)s4)sc3c2s1	NR3A LBD binder 21
O=C(O)c1cccc(N/N=C(\N=Nc2ccccc2)c2ccccc2)c1	pPAFAH FP inh 24.9 (no result: UCH37 DUB inh)
CC(=O)c1ccc(NC(=O)COC(=O)C2CC3C=CC2C3)cc1 (stereo not given)	none
CCOc1ccc(C=NOCC(=O)Nc2cc(C)on2)cc1	none (no result: PAFAH1B3 FP inh, PAFAH1B2 inh, NR3A LBD binder, PAFAH2 FP inh, pPAFAH FP inh)
CSc1nc(N)nc(SCC(=O)C(C)(C)C)c1C#N	none
Cc1nc(NN=Cc2ccc(O)cc2)c2cnn(-c3ccccc3)c2n1	none (no result: PAFAH1B3 FP inh, PAFAH1B2 inh, NR3A LBD binder, PAFAH2 FP inh, pPAFAH FP inh)
COc1ccc2cc3cc(C(=O)Nc4ccc5c(c4)OCO5)oc3nc2c1	NR3A LBD binder 26
OCC1OC(Oc2cccc3ccccc23)C(O)C(O)C1O (stereo not given)	none
COc1ccc(-c2csc3ncnc(N4CCN(c5cccc(Cl)c5)CC4)c23)cc1	NR3A LBD binder 18
O=C(NCc1nc(-c2ccc(C(F)(F)F)cc2)no1)Nc1cc(Cl)cc(Cl)c1	NR3A LBD binder 32.8
O=C(OCCc1ccccc1)c1cc(O)c(O)c(O)c1	PAFAH1B2 inh 55
O=C(NCc1ccccc1)c1noc2c1CCCC2	none
O=C(Nc1ccc(NC(=O)c2cc3ccccc3o2)cc1)c1ccc2c(c1)OCCO2	NR3A LBD binder 21.4
CCCCNc1nc(N)nc(-c2cc(Cl)ccc2O)n1	NR3A LBD binder 18.2
Cc1ccc(SCCC(=O)OCC(=O)Nc2ccc(C(N)=O)cc2)cc1	PAFAH1B2 inh 26
CSc1nc(N)nc(SCCS(=O)(=O)c2ccc(Cl)cc2)c1C#N	PAFAH1B2 inh 25.3
O=C(CSc1nc(-c2ccc(F)cc2)nc2c1Cc1ccccc1O2)Nc1cccc(C(=O)O)c1	NR3A LBD binder 19.0 (no result: pPAFAH FP inh)
O=[N+]([O-])c1cc(-c2n[nH]c(-c3ccccc3)n2)cc([N+](=O)[O-])c1	NR3A LBD binder 27
CN(C)c1ccc(C=NNc2cccc(C(=O)O)c2)cc1	none (no result: PAFAH1B3 FP inh, PAFAH1B2 inh, NR3A LBD binder, PAFAH2 FP inh, pPAFAH FP inh)
Cc1ccc(S(=O)(=O)N2[C@@H](c3ccc(C(C)C)cc3)C(C(=O)O)=C[C@H]2C(C)(C)C)cc1	PAFAH1B2 inh 27.7
COc1ccc([C@H]2C(C(=O)O)=C[C@@H](C(C)(C)C)N2S(=O)(=O)c2ccccc2)cc1	none
CC1(OC(=O)c2cccs2)C(=O)C=C2C=C3CCCN3C=C2C1=O (stereo not given)	pPAFAH FP inh 28
Cc1ccc(N=Cc2cc3c(cc2O)OC(N)=C(C#N)C3c2ccccc2)cc1 (stereo not given)	NR3A LBD binder 12
O=C(OCC(=O)N1CCN(c2ccccc2)CC1)c1ccc2ccccc2n1	NR3A LBD binder 14
CC(/C=C/c1ccccc1)=NNC(=O)CCC(=O)Nc1ccccc1C	none (no result: PAFAH1B3 FP inh, PAFAH1B2 inh, NR3A LBD binder, PAFAH2 FP inh, pPAFAH FP inh)
CN=c1scc(C)n1N=Cc1cc(Br)c(O)c(OC)c1	none (no result: PAFAH1B3 FP inh, PAFAH1B2 inh, NR3A LBD binder, PAFAH2 FP inh, pPAFAH FP inh)
N#CC1=C(N)Oc2cc(O)c(C=Nc3ccccc3)cc2C1c1ccccc1 (stereo not given)	none
O=C(CC(=O)NN=Cc1ccccc1[N+](=O)[O-])NCCc1ccccc1	none (no result: PAFAH1B3 FP inh, PAFAH1B2 inh, NR3A LBD binder, PAFAH2 FP inh, pPAFAH FP inh)
CCOc1ccc(C(CC)=NNC(=O)C2(C)CC2(Br)Br)cc1 (stereo not given)	none (no result: PAFAH1B3 FP inh, PAFAH1B2 inh, NR3A LBD binder, PAFAH2 FP inh, pPAFAH FP inh)
Cc1ccc(-n2c(C)cc(C=NNC(=O)Cn3c4ccccc4c(=O)c4ccccc43)c2C)cc1	none (no result: PAFAH1B3 FP inh, PAFAH1B2 inh, NR3A LBD binder, PAFAH2 FP inh, pPAFAH FP inh)
COC(=O)CNC(c1ccccc1)c1cc(C)ccc1NC(=O)CNC(=O)OCc1ccccc1 (stereo not given)	pPAFAH FP inh 30
CCN(CC)S(=O)(=O)c1ccc(NC(=O)COC(=O)c2ccc(NC(=O)CC#N)cc2)cc1	pPAFAH FP inh 26
Cc1ccccc1OCC(=O)O/N=C(\N)Cc1ccc(Cl)cc1	none (no result: UCH37 DUB inh)
O=[N+]([O-])c1cc(Br)c(O)c(C=NNc2nnnn2-c2cccc3ccccc23)c1	none (no result: PAFAH1B3 FP inh, PAFAH1B2 inh, NR3A LBD binder, PAFAH2 FP inh, pPAFAH FP inh)
O=C(NC(=S)Nc1ccccc1)c1cccs1	none
COc1ccc2nc3oc(C(=O)Nc4ccc(OC)c(OC)c4)cc3cc2c1	NR3A LBD binder 17
C/C(C=NNc1nc(C)cc(C)n1)=C\c1ccc(C(C)C)cc1	none (no result: PAFAH1B3 FP inh, PAFAH1B2 inh, NR3A LBD binder, PAFAH2 FP inh, pPAFAH FP inh)
Cc1cc(S(=O)(=O)NCc2ccccc2)ccc1OCC(=O)NCc1ccncc1	NR3A LBD binder 13

Bioassay records as filed in PubChem BioAssay.
